The values below come from ChEMBL document CHEMBL1138519, “Modulating retinoid X receptor with a series of (E)-3-[4-hydroxy-3-(3-alkoxy-5,5,8,8-tetramethyl-5,6,7,8-tetrahydronaphthalen-2-yl)phenyl]acrylic acids and their 4-alkoxy isomers” (J Med Chem, 2009).

Calls of active or inactive are those of the source. The calls are words filed in the database; no cut-off is given here.

For experiment [1], the target named is T1, Retinoic acid receptor RXR-beta (Homo sapiens) (UniProt P28702).
T1 sequence (whole entry): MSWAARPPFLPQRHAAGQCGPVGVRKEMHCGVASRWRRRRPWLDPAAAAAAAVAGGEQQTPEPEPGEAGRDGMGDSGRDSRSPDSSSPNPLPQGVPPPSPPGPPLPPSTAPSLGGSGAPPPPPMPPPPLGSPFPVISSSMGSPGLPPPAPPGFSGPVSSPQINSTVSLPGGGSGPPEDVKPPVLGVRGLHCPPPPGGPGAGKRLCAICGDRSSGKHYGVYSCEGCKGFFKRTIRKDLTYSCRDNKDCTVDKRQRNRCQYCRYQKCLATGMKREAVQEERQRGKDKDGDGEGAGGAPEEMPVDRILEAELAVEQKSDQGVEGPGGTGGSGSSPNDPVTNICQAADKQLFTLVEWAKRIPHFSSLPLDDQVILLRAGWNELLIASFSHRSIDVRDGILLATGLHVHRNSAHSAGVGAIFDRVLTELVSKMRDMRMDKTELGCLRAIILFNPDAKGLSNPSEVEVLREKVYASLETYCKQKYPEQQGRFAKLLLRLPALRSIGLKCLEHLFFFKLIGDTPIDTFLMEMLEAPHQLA
The experiment can be described thus: Antagonist activity at Gal4-tagged human RXRbeta receptor expressed in human HeLa cells assessed as inhibition of CD3254-induced transcription at >=10 uM by luciferase reporter assay. It counts as functional, cell-based. A digest of the protocol: (§1)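 Gal4-hRXRβ/(Gal4)5-β-globin-luciferase HeLa reporter cells, maintained in DMEM with 5% FCS and selection antibiotics. Cells were co-treated for 16 h at 37 °C with 3 nM of the reference RXR agonist and increasing compound concentrations. After lysis, luciferase was read as RLU to measure antagonism of agonist-induced transcription.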
On the technique in general: A reporter such as luciferase makes a cellular process visible.

Experiment [2] addresses T1, Retinoic acid receptor RXR-beta (Homo sapiens). The experiment can be described thus: Activity at Gal4-tagged human RXRbeta receptor expressed in human HeLa cells assessed as relative transcriptional activity by luciferase reporter assay relative to CD3254. More on the design: concentration or dose not given beside the values. In kind it is cell-based. A digest of the protocol: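 HeLa cells stably carrying a Gal4-hRXRβ chimera (RXRβ LBD fused to the GAL4 DBD) and a (Gal4)5-β-globin-luciferase reporter. Cells were grown in DMEM with 5% FCS plus G418, puromycin, hygromycin and gentamycin. They were exposed to increasing compound concentrations for 16 h at 37 °C and 5% CO2, then washed, lysed, and read for luciferase luminescence (RLU).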

In experiment [3] the target is T2, Retinoic acid receptor alpha/Retinoid X receptor alpha (Homo sapiens) (UniProt P10276+P19793). The experiment in a line: Activity at RARalpha/RXRalpha ligand binding domain assessed as stabilization of RXR helix H12 by fluorescence anisotropy. In kind it is protein-complex assay. A digest of the protocol: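 RARα-RXRα LBD heterodimer, 0.120 µM, carrying a fluorescent dye attached to the RXRα C-terminus. Steady-state anisotropy was read with excitation at 470 nm and emission at 530 nm, with ligand at saturating concentration. At least three independent measurements were made per sample.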
For orientation: Fluorescence polarisation rises when a labelled molecule tumbles more slowly, as on binding a larger partner.

For experiment [4], the target named is T2, Retinoic acid receptor alpha/Retinoid X receptor alpha (Homo sapiens). The experiment can be described thus: Activity at RARalpha/RXRalpha ligand binding domain assessed as stabilization of RXR helix H12 by fluorescence anisotropy in presence of up to 10 uM coactivator peptide TIF-NR2. In kind it is protein-complex assay. A digest of the protocol: (§2)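 Heterodimer (0.120 µM, dye on the RXRα C-terminus) with 10 µM ligand. Anisotropy was read at excitation 470 nm and emission 530 nm, with at least three independent measurements.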

For experiment [5] the target is unchanged. The experiment can be described thus: Activity at RARalpha/RXRalpha ligand binding domain assessed as stabilization of RXR helix H12 by fluorescence anisotropy in presence of 1 uM coactivator peptide TIF-NR2. It counts as protein-complex assay. A digest of the protocol:
as §2

Experiment [6] addresses T1, Retinoic acid receptor RXR-beta (Homo sapiens). The experiment in a line: Antagonist activity at Gal4-tagged human RXRbeta receptor expressed in human HeLa cells assessed as inhibition of CD3254-induced transcription at 1 uM by luciferase reporter assay. It counts as functional, cell-based. A digest of the protocol:
as §1

As to `CCCOc1cc(-c2cc(/C=C/C(=O)O)ccc2O)cc2c1C(C)(C)CCC2(C)C`, the result in experiment [1] and in experiment [4] was Active. The Activity in experiment [2] is above 10%. Also, in experiment [3], the outcome was inactive.

Consider `CCCCCCOc1cc(-c2cc(/C=C/C(=O)O)ccc2O)cc2c1C(C)(C)CCC2(C)C`, for which the result in experiment [1] and in experiment [4] was Active. Further, the Activity in experiment [2] was above 10%. The outcome in experiment [3] was inactive.

In the case of `CCCCOc1cc(-c2cc(/C=C/C(=O)O)ccc2O)cc2c1C(C)(C)CCC2(C)C`, the result in experiment [1] and in experiment [4] was Active. For the same compound, the Activity in experiment [2] was above 10%. Also, the outcome in experiment [3] was inactive.

Turning to `Cc1cc2c(cc1-c1cc(/C=C/C(=O)O)ccc1O)C(C)(C)CCC2(C)C`, the outcome in experiment [5] was Active.

Turning to `COc1cc(-c2cc(/C=C/C(=O)O)ccc2O)cc2c1C(C)(C)CCC2(C)C`, the result in experiment [1] and in experiment [4] was Active. Also, the Activity in experiment [2] was above 30%. In experiment [3], the result was inactive.

Turning to `CCCCCCOc1cc2c(cc1-c1cc(/C=C/C(=O)O)ccc1O)C(C)(C)CCC2(C)C`, in experiment [4], the outcome was inactive.

Consider `CCCCCOc1cc2c(cc1-c1cc(/C=C/C(=O)O)ccc1O)C(C)(C)CCC2(C)C`, for which the outcome in experiment [2], in experiment [3] and in experiment [4] was inactive. The outcome in experiment [6] was Active.

For `CCOc1cc(-c2cc(/C=C/C(=O)O)ccc2O)cc2c1C(C)(C)CCC2(C)C`, the result in experiment [1] and in experiment [4] was Active. Further, the Activity in experiment [2] was above 10%. Further, the result in experiment [3] was inactive.

As for `CCCCCOc1cc(-c2cc(/C=C/C(=O)O)ccc2O)cc2c1C(C)(C)CCC2(C)C`, the result in experiment [1] and in experiment [4] was Active. Also, the Activity in experiment [2] was above 10%. Besides, in experiment [3], the outcome was inactive.
